Legend:
Format in all cases: functional
[1] = Ratio between Antiischemic potency to Vasorelaxant potency
Method in brief: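 Cardioselectivity was taken as the ratio of two values. The first is the EC25 for a 25% increase in time to contracture, in globally ischemic isolated perfused rat hearts. The second is the IC50 for relaxation of methoxamine-contracted rat aorta.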

Rattus norvegicus [2] = organism: Rattus norvegicus; experiment: Antiischemic potency was determined for increase in time to contracture by 25% in globally ischemic rat hearts.
Method in brief: (§1)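 Isolated rat hearts were perfused, then subjected to total global ischemia. Contracture onset was taken as the time for end diastolic pressure to rise 5 mmHg above baseline. EC25 is the concentration that raises time to contracture by 25%.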

Rattus norvegicus [3] = organism: Rattus norvegicus; experiment: Vasorelaxant potency was determined for inhibition of methoxamine contracted rat aorta.
Method in brief: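 Vasorelaxation was measured in rat aorta precontracted with methoxamine. IC50 is the concentration giving relaxation of the contraction.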

Rattus norvegicus [4] = organism: Rattus norvegicus; experiment: Antiischemic potency was determined at 10 uM for increase in time to contracture by 25% in globally ischemic rat hearts.
Rattus norvegicus [5] = organism: Rattus norvegicus; experiment: Antiischemic potency for increase in time to contracture by 25% in globally ischemic rat hearts.; method in brief: as §1

| Compound | IC50 (Rattus norvegicus [3]) | Ratio [1] | EC25 (Rattus norvegicus [2]) | Increase in time to contracture (Rattus norvegicus [4]) | Inhibition (Rattus norvegicus [5]) |
| --- | --- | --- | --- | --- | --- |
| CC(C)(C)c1ccc(C#N)cc1/N=C(/NC#N)Nc1cccnc1 | 1.2 µM | – | – | 16% | – |
| CC(C)(C)c1ccc(C#N)cc1NC(=O)Nc1ccc(Cl)nc1 | 1.6 µM | 12 | 0.0192 mM | – | – |
| CC(C)(C)c1ccc(C#N)cc1NC(=O)Nc1cccnc1 | 25.7 µM | 1.2 | 0.0297 mM | 25% | – |
| CC(C)(C)c1ccc(C#N)cc1NC(=O)Nc1ccncc1 | 7.8 µM | – | – | 14% | – |
| CC1(C)CC(NC(=O)Nc2ccccc2)c2cc(C#N)ccc21 (centres undefined) | 1.3 µM | 7.2 | 0.0094 mM | – | – |
| CC(C)(C)c1ccc(C#N)cc1NC(=O)Nc1ccccc1 | 1.7 µM | 19.9 | 0.0338 mM | – | – |
| Cc1ccc(S(=O)(=O)Nc2ccc(C#N)cc2NC(=O)Nc2cccnc2)cc1 | > 100 µM | – | – | – | 0% |

The remaining compounds from weak to strong by IC50 (Rattus norvegicus [3]), led by results:

| IC50 (Rattus norvegicus [3]) | Compound | Ratio [1] | EC25 (Rattus norvegicus [2]) | Increase in time to contracture (Rattus norvegicus [4]) | Inhibition (Rattus norvegicus [5]) |
| --- | --- | --- | --- | --- | --- |
| 25.7 µM | CC(C)(C)c1ccc(C#N)cc1NC(=O)Nc1ccccn1 | – | – | 25% | – |
| 22.8 µM | N#Cc1ccc(-c2ccccc2)c(NC(=O)Nc2cccnc2)c1 | – | 0.012 mM | – | – |
| 15.3 µM | CC(C)(C)c1ccc(C#N)cc1NC(=O)Nc1cnccn1 | 0.77 | 0.0119 mM | – | – |
| 12.4 µM | CC(C)(C)c1ccc(C#N)cc1NC(=O)Nc1cncnc1 | – | – | 2% | – |
| 6.7 µM | CC1(C)CCN(C(=O)Nc2ccccc2)c2cc(C#N)ccc21 | 3.9 | 0.026 mM | – | – |
| 1.5 µM | CC1(C)CN(C(=O)Nc2cccnc2)c2cc(C#N)ccc21 | 18.8 | 0.0283 mM | – | – |
| 1.4 µM | CC1(C)Oc2ccc(C#N)cc2[C@@H](/N=C(\NC#N)Nc2ccccc2)[C@@H]1O | 7.9 | 0.011 mM | – | – |
| 1 µM | N#Cc1ccc(Oc2ccccc2)c(NC(=O)Nc2cccnc2)c1 | – | 0.002 mM | – | – |
